Test results from ChEMBL document CHEMBL1148216, “New nardosinanes and 19-oxygenated ergosterols from the soft coral Nephthea armata collected in Taiwan” (J Nat Prod, 2004).

Legend:
Format in all cases: functional, cell-based
HT-29 = assay: Cytotoxicity against human HT29 cells
Outline: (§1)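 Cytotoxicity was run by a previously described procedure, with mithramycin as the positive control, and IC50 values were derived. P-388 cells were a gift from an academic laboratory, and the A549 and HT-29 cells were obtained from a culture collection.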

A549 = assay: Cytotoxicity against human A549 cells; outline: as §1
P388 = assay: Cytotoxicity against mouse P388 cells; outline: as §1

Row | SMILES | IC50 (HT-29) [µM] | IC50 (A549) [µM] | IC50 (P388) [µM]
1 | CO[C@@H]1O[C@H]2CCC3=C[C@@H](O)C[C@H](C)[C@@]3(C)[C@H]2[C@@H]1C [ARMATIN D] | > 50 | > 50 | > 50
2 | CO[C@H]1O[C@@H]2CCC3=C[C@@H](O)C[C@H](C)[C@@]3(C)[C@H]2[C@@H]1C [ARMATIN C] | > 50 | > 50 | > 50
3 | C[C@@H]1C(=O)O[C@@H]2CCC3=C[C@@H](O)C[C@H](C)[C@@]3(C)[C@@H]12 [ARMATIN B] | > 50 | > 50 | > 50
4 | C[C@@H]1C(=O)O[C@H]2CCC3=CC(=O)C[C@H](C)[C@@]3(C)[C@H]21 | > 50 | > 50 | > 50
5 | C=C(CC[C@@H](C)[C@H]1CC[C@H]2[C@@H]3C[C@@H](O)[C@@]4(O)C[C@@H](O)CC[C@]4(COC(C)=O)[C@H]3CC[C@]12C)C(C)C [ARMATINOL B] | 3.1 |  | 3.2
6 | C=C(CC[C@@H](C)[C@H]1CC[C@H]2[C@@H]3C[C@H]4O[C@]45C[C@@H](O)CC[C@]5(COC(C)=O)[C@H]3CC[C@]12C)C(C)C [ARMATINOL A] | 6.5 | 7.6 | 6.1
7 | CO[C@@H]1O[C@H]2CCC3=CC(=O)C[C@H](C)[C@@]3(C)[C@H]2[C@@H]1C [ARMATIN E] | > 50 | > 50 | > 50
8 | C[C@H]1[C@H]2[C@@H](CCC3=C[C@@H](O)C[C@H](C)[C@]32C)O[C@@H]1O [ARMATIN A] | > 50 | > 50 | > 50
9 | CO[C@H](C(=O)[C@@H](O)[C@@H](C)O)[C@@H]1Cc2cc3cc(O[C@H]4C[C@@H](O[C@@H]5C[C@@H](O)[C@H](O)[C@@H](C)O5)[C@H](O)[C@@H](C)O4)c(C)c(O)c3c(O)c2C(=O)[C@H]1O[C@H]1C[C@@H](O[C@@H]2C[C@@H](O)[C@@H](O[C@@H]3C[C@](C)(O)[C@H](O)[C@@H](C)O3)[C@@H](C)O2)[C@H](O)[C@@H](C)O1 [PLICAMYCIN] | 0.3 | 0.2 | 0.1
